Measurements from different studies.
Sample: plasma

SMILES | test system | setting | measurement | value
C[C@H]1[C@@H](O)O[C@@H]2O[C@@]3(C)CC[C@H]4[C@H](C)CC[C@@H]1[C@@]24OO3 | male Sprague-Dawley rat | oral, 10 mg/kg | MRT(0-inf) | 2.97 h
C[C@H]1Oc2cc(cnc2N)-c2c(nn(C)c2C#N)CN(C)C(=O)c2ccc(F)cc21 | male Sprague-Dawley rat | oral, 5 mg/kg, single dose | MRT(0-t) | 6.6 h
Nc1ccn([C@@H]2O[C@H](CO)[C@@H](O)C2(F)F)c(=O)n1 | male Sprague-Dawley rat | intravenous, 5 mg/kg | MRT(0-inf) | 0.13 h
O=C1CCC(N2Cc3cc(C4CCN(Cc5ccccc5)CC4)ccc3C2=O)C(=O)N1 (stereo not drawn) | male Sprague-Dawley rat | intravenous, 1 mg/kg | MRT(0-inf) | 4.13 h
Cn1c(=O)c2[nH]cnc2n(C)c1=O | male Sprague-Dawley rat | intravenous, 22.5 mg/kg | MRT(0-inf) | 3.69 h
COc1ccc(N(Cc2csc(-c3ccccc3)n2)C(=O)CCCCCC(=O)NO)cc1 | female Sprague-Dawley rat | intravenous, 5 mg/kg | MRT | 0.39 h
COc1ccc(-c2coc3cc(O)cc(O)c3c2=O)cc1 | rat | intravenous, 2 mg/kg | MRT | 0.27 h
COc1cc(-c2cc(C(C)=O)n3ccccc23)c(OC)cc1Cn1ccnc1 | male Sprague-Dawley rat | intravenous, 5 mg/kg | MRT(0-t) | 1.14 h
COc1nc(-c2cccc(-c3ccccc3)c2C)ccc1CNCCNC(=O)CCCCCCCCCCC(=O)N1CCN(CCNC(=O)c2cc3c(=O)n4cccc(C)c4nc3n(CCc3cccs3)c2=N)CC1 | male Sprague-Dawley rat | intravenous, 2 mg/kg | MRT(0-inf) | 5.1 h
CCOc1c([C@H](C)n2nc(C)c3c(N)ncnc32)cc(Cl)c(F)c1[C@@H]1CNC(=O)C1 | male Sprague-Dawley rat | oral, 2 mg/kg, single dose | MRT(0-inf) | 8.49 h
C[C@@]12C[C@@]3(O)O[C@@H](O1)[C@]1(COC(=O)c4ccccc4)[C@H]3C[C@@]12O[C@@H]1O[C@H](CO)[C@@H](O)[C@H](O)[C@H]1O | male Sprague-Dawley rat | oral, 80 mg/kg | MRT(0-t) | 5.13 h
CC[C@@H]([C@H](C)O)n1ncn(-c2ccc(N3CCN(c4ccc(OC[C@@H]5CO[C@@](Cn6cncn6)(c6ccc(F)cc6F)C5)cc4)CC3)cc2)c1=O | Sprague-Dawley rat | oral, 40 mg/kg | MRT(0-inf) | 22.1 h
CC(=O)c1c(C)c2cnc(Nc3ccc(N4CCNCC4)cn3)nc2n(C2CCCC2)c1=O | male Sprague-Dawley rat | intravenous, 5 mg/kg | MRT | 2.5 h
CONC(=O)c1cccc2c1cc(C)n2-c1nc2c(c(NCc3ccccc3)n1)CCCN2 | male Sprague-Dawley rat | intravenous, 1 mg/kg, single dose | MRT | 3.6 h
C=CC(=O)N1CCC([C@@H]2CCNc3c(C(N)=O)c(-c4ccc(Oc5ccccc5)cc4)nn32)CC1 | Sprague-Dawley rat | oral, 16 mg/kg | MRT(0-inf) | 3.93 h
